Data set [1] in a line: folding enthalpy; higher = less favourable; fluorescence melt of hairpins on a sequencing array, two-state fit. The following applies: sodium 0.088 M. A digest of the protocol:
(§1)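 On a sequenced MiSeq flow cell, library hairpins with annealed Cy3 and quencher oligos were imaged for Cy3 fluorescence in 2.5 °C steps up to 60 °C, in 50 mM Na-HEPES pH 8.0, 25 mM NaCl. Normalisation used pre-quench Cy3 and control constructs. Bootstrapped two-state fits gave melting temperature and folding enthalpy, combined by inverse variance across four replicates and with fitted temperatures raised by 9.35 °C to match UV melts.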

A short description of data set [2]: melting temperature; fluorescence melt of hairpins on a sequencing array, two-state fit, raised by 9.35 °C to match UV melts. The following applies: sodium 0.088 M. Summed up: as §1

As to GCTGGCGAAAGCCGAGC ((((((....))).))), in data set [1], the folding enthalpy is -23.5 kcal/mol. Moreover, the Tm in data set [2] worked out at 65.3 °C.

GCTGGCGAAAGCCGTAGC ((((((....)))..))): the folding enthalpy in data set [1] is -13.9 kcal/mol. The Tm in data set [2] is 58.9 °C.

On to GCTGGCGAAAGCCTGAGC ((((((....)))..))), for which, in data set [1], the folding enthalpy is -14.8 kcal/mol. The Tm in data set [2] turned out to be 50.2 °C.

In the case of GCTGGCGCGAAAGCGAGC (((..(((....)))))), the folding enthalpy in data set [1] is -9.37 kcal/mol. Besides, the Tm in data set [2] came out at 55.6 °C.

Turning to GCTGGCGGAAACGCTAGC (((.(((....))).))), in data set [1], the folding enthalpy is -40.5 kcal/mol. Moreover, in data set [2], the Tm is 59.1 °C.

In the case of GCTGGGCGAAAGCCAGGC ((..(((....)))..)), the folding enthalpy in data set [1] is -17.7 kcal/mol. Moreover, the Tm in data set [2] amounted to 59.6 °C.

For GCTGGGCGAAAGCCGCGC ((..(((....)))..)), the folding enthalpy in data set [1] is -15.3 kcal/mol. Moreover, the Tm in data set [2] came to 61.4 °C.

As to GCTGGGCGAAAGCTCCGC ((.(.((....)).).)), the folding enthalpy in data set [1] was -20.4 kcal/mol. For the same sequence, the Tm in data set [2] was found to be 41.8 °C.

Regarding GCTGGGCGAAAGCTCGGC ((.(.((....)).).)), the folding enthalpy in data set [1] is -32.5 kcal/mol. The Tm in data set [2] stood at 60.3 °C.

In the case of GCTGGGCGAAAGCTTAGC (((..((....))..))), the folding enthalpy in data set [1] was -23 kcal/mol. Besides, the Tm in data set [2] was 50.5 °C.

In the case of GCTGGGGCGAAAGCCAGC (((..(((....)))))), the folding enthalpy in data set [1] was -16.8 kcal/mol. In addition, in data set [2], the Tm was determined as 55.3 °C.

GCTGGGGGAAACTCCAGC (((((.(....).))))): in data set [1], the folding enthalpy was -37.6 kcal/mol. Also, the Tm in data set [2] turned out to be 58 °C.

Turning to GCTGGGTCGAAAGACAGC (((..(((....)))))), the folding enthalpy in data set [1] was -19.9 kcal/mol. In addition, the Tm in data set [2] came out at 46 °C.

Consider GCTGGTCCGAAAGGAAGC (((..(((....)))))), for which the folding enthalpy in data set [1] is -13.2 kcal/mol. Also, the Tm in data set [2] turned out to be 34.9 °C.

For the sequence GCTGGTCGAAAGACAAGC (((.(((....))).))), the folding enthalpy in data set [1] was -41.4 kcal/mol. The Tm in data set [2] came out at 56.2 °C.

As to GCTGGTCGAAAGACGAGC (((.(((....))).))), in data set [1], the folding enthalpy was -54.3 kcal/mol. Also, in data set [2], the Tm amounted to 54.5 °C.

Turning to GCTGGTGGAAACGTCAGC ((((..(....)..)))), the folding enthalpy in data set [1] is -23.9 kcal/mol. The Tm in data set [2] worked out at 43.3 °C.

For the sequence GCTGTACGAAAGTAGAGC (((.(((....))).))), the folding enthalpy in data set [1] was -35.3 kcal/mol. Also, the Tm in data set [2] was 51.7 °C.

Consider GCTGTAGGAAACTACAGC (((((((....))))))), for which the folding enthalpy in data set [1] is -44.6 kcal/mol. The Tm in data set [2] was determined as 63.3 °C.

Regarding GCTGTAGGAAACTACGGC ((.((((....)))).)), the folding enthalpy in data set [1] was -42.9 kcal/mol. For the same sequence, the Tm in data set [2] was 53.3 °C.

Regarding GCTGTAGGAAACTATAGC (((.(((....))).))), the folding enthalpy in data set [1] is -28.3 kcal/mol. Also, in data set [2], the Tm came out at 43.7 °C.

As for GCTGTCGAAAGACTCAGC ((((((....)))..))), the folding enthalpy in data set [1] is -18.7 kcal/mol. In data set [2], the Tm amounted to 40.5 °C.

With GCTGTGCGAAAGCAGTGC ((..(((....)))..)), in data set [1], the folding enthalpy was -15.8 kcal/mol. Further, the Tm in data set [2] came to 46.6 °C.

With GCTGTGCGAAAGCGCGGC ((.(.((....)).).)), the folding enthalpy in data set [1] is -25.3 kcal/mol. Also, in data set [2], the Tm was determined as 66.6 °C.

In the case of GCTGTGCGAAAGCTCCGC ((.(.((....)).).)), in data set [1], the folding enthalpy is -14.5 kcal/mol. Besides, the Tm in data set [2] worked out at 40 °C.

In the case of GCTGTGCGAAAGCTGAGC (((..((....))..))), in data set [1], the folding enthalpy is -16.6 kcal/mol. Besides, the Tm in data set [2] is 49.1 °C.

Take GCTGTGGCGAAAGCCAGC (((..(((....)))))): the folding enthalpy in data set [1] is -13.8 kcal/mol. For the same sequence, the Tm in data set [2] was 52.2 °C.

Turning to GCTGTGGGAAACCACAAC (.(((((....))))).), the folding enthalpy in data set [1] was -15.8 kcal/mol. Besides, the Tm in data set [2] worked out at 39.2 °C.

GCTGTTGGAAACAACAAC (.(((((....))))).): in data set [1], the folding enthalpy is -15.9 kcal/mol. The Tm in data set [2] stood at 35.2 °C.

In the case of GCTGTTGGAAACAATAGC (((.(((....))).))), the folding enthalpy in data set [1] is -31.9 kcal/mol. In addition, in data set [2], the Tm was found to be 47.9 °C.

As to GCTGTTGGAAACAGTAGC (((..((....))..))), in data set [1], the folding enthalpy is -11.9 kcal/mol. Further, the Tm in data set [2] stood at 41.6 °C.

Take GCTTAACGAAAGTTAGC (((.(((....)))))): in data set [1], the folding enthalpy is -21.7 kcal/mol. Besides, the Tm in data set [2] turned out to be 44.9 °C.

With GCTTAACGAAAGTTCAGC (((.(((....))).))), in data set [1], the folding enthalpy is -31.6 kcal/mol. Also, in data set [2], the Tm amounted to 44.4 °C.

On to GCTTAAGCGAAAGCTAGC (((..(((....)))))), for which, in data set [1], the folding enthalpy is -17.6 kcal/mol. In addition, the Tm in data set [2] amounted to 40.5 °C.

On to GCTTAAGGAAACCTAAGC (((((.(....).))))), for which the folding enthalpy in data set [1] was -22.8 kcal/mol. The Tm in data set [2] was found to be 35.7 °C.

Consider GCTTACACGAAAGTGAGC (((..(((....)))))), for which, in data set [1], the folding enthalpy is -16.9 kcal/mol. In data set [2], the Tm stood at 38.8 °C.

For the sequence GCTTACCGAAAGGTAGC (((.(((....)))))), the folding enthalpy in data set [1] was -19.8 kcal/mol. For the same sequence, in data set [2], the Tm was found to be 53 °C.

The values above are taken from the array DNA melting data of Ke et al. (doi:10.1101/2024.01.08.574731).
